As usually defined, the IC50 is the concentration that gives 50% inhibition.

For 18 compounds, IC50 and Activity results are on record in ChEMBL document CHEMBL1142860, “Potent antitubulin tumor cell cytotoxins based on 3-aroyl indazoles” (J Med Chem, 2007).

One test relates to HCT-15. Put plainly: Antiproliferative activity against drug resistant HCT15 cell line expressing MDR1 by Alamar Blue assay. The following applies: Homo sapiens. Format: functional, cell-based. The method in brief:
(§1)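 Cells in exponential growth seeded at 4000–6000 per well, held 24 h at 37 °C, 5% CO2 before compound; T0 population read by AlamarBlue at time of addition. Compounds in DMSO diluted into complete medium; 72 h exposure at 37 °C, 5% CO2. Viable cells quantified with AlamarBlue; IC50 as 50% growth inhibition; triplicate.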
For orientation: The colour change of resazurin is a common sign of viable cells or microbes.

The next test relates to ACHN. Put plainly: Antiproliferative activity against drug resistant ACHN cell line expressing MDR1 by Alamar Blue assay. Format: functional, cell-based. The following applies: Homo sapiens. In outline: as §1
Another test concerns NCI-H69. Put plainly: Antiproliferative activity against drug sensitive NCI-H69 cell line by Alamar Blue assay. Type of test: functional, cell-based. As to conditions: Homo sapiens. In outline: as §1
The subject of another test is H69AR. Put plainly: Antiproliferative activity against drug resistant H69AR cell line expressing MRP1 by Alamar Blue assay. Type of test: functional, cell-based. As to conditions: Homo sapiens. The method in brief: as §1
The nature of test [1]: (§2) Displacement of [3H]colchicine from tubulin in bovine brain at 500 nM. Set-up: species or system Bos taurus. The method in brief: (§3)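 Purified tubulin (bovine brain, HeLa or MCF-7 source) preincubated with compound 10 min at 37 °C, then [3H]colchicine added and incubated a further 30 min at 37 °C. Samples spotted on DE81 filters, washed three times to remove unbound label; bound [3H]colchicine counted by scintillation.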
(In general: Loss of bound radioactivity is the signal in a displacement assay; it reports binding, not function.)

The species named for a further test is Bos taurus. The description is as §2. The method in brief: as §3
Test [2] has as its target Tubulin. Put plainly: Displacement of [3H]colchicine from tubulin in HeLa cells. Type of test: cell-based, Homo sapiens. In outline:
as §3

Test [3] deals with Tubulin. Put plainly: Displacement of [3H]colchicine from tubulin in MCF7 cells. Format: cell-based, Homo sapiens. In outline: as §3
Test [4] can be described thus: Inhibition of bovine tubulin polymerization. Set-up: species or system Bos taurus. In outline:
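Purified bovine tubulin incubated with compound in buffer with 10% glycerol using a commercial kit; microtubule formation followed as rise in fluorescence intensity of the reaction mixture; IC50 from concentration-dependent inhibition.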

The test system of another test is NCI-H460. Put plainly: Inhibition of proliferation of human H460 cells. Format: functional, cell-based. The method in brief: as §1
The test system of a further test is HT-29. Put plainly: Cytotoxicity against human HT29 cells. Format: cell-based. The method in brief: (§4)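 Exponentially growing cells seeded at 4000–6000 per well and incubated 24 h (37 °C, 5% CO₂) before dosing. Cell population at time of drug addition (T₀) measured by AlamarBlue. Compounds dissolved in DMSO, diluted in complete medium, and exposed for 72 h. Viable cells quantified by AlamarBlue. IC₅₀ is 50% growth inhibition. Assays run in triplicate.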

The next test relates to PC-3. Put plainly: Cytotoxicity against human PC3 cells. Format: cell-based. The method in brief:
as §4

The next test relates to HeLa. Put plainly: Cytotoxicity against human HeLa cells. Format: cell-based. The method in brief:
as §1

Test [5] is described as follows: Antiproliferative activity against drug sensitive Messa cell line by Alamar Blue assay. Format: functional, cell-based. As to conditions: Homo sapiens, MES-SA. In outline: as §1
Test [6] in a line: Antiproliferative activity against drug resistant Messa/DX5 cell line expressing MDR1 by Alamar Blue assay. Format: functional, cell-based. The following applies: Homo sapiens, MES-SA/Dx5. In outline:
as §1

`COc1cc(C(=O)c2n[nH]c3c(C#CCO)c(OC)ccc23)cc(OC)c1OC`: the IC50 in the test on HCT-15 worked out at 1.9 nM; with ACHN it was 1.6 nM; with NCI-H69 it was 1.6 nM; with H69AR, 2.6 nM; in [1], 500 nM; on Tubulin [2], 46 nM. Moreover, the IC50 on Tubulin [3] amounted to 240 nM; in [4], 6000 nM; in the test with NCI-H460, 8 nM; in the test on HT-29, 1 nM; with PC-3 it was 1 nM; in the test with HeLa it was 0.8 nM. Further, the results for the IC50 in [5] and in test [6] were 1.7 nM and 1.8 nM, respectively. Further, the Activity in the test listed under Bos taurus came out at 70%.

In the case of `C#Cc1c(OC)ccc2c(C(=O)c3cc(OC)c(OC)c(OC)c3)n[nH]c12`, the IC50 with ACHN was 1.6 nM; with NCI-H69 it was 2.5 nM; with H69AR it was 2.2 nM; in the test with NCI-H460 it was 3 nM; with HT-29 it was 1.7 nM; in the test on PC-3, 3 nM. Also, the results for the IC50 (with HeLa; in test [5]; in [6]) were 2.3 nM, 1.9 nM and 3.9 nM, respectively.

In the test on NCI-H460, `COc1cc(C(=O)c2n[nH]c3c(C#CC(C)(C)O)c(OC)ccc23)cc(OC)c1OC` returned an IC50 of 195 nM. This counts as sub-micromolar.

For the compound `COc1ccc(/C=C\c2cc(OC)c(OC)c(OC)c2)cc1O` [COMBRETASTATIN A4], the IC50 with HCT-15 was 2.5 nM; with ACHN, 1.6 nM; in the test on NCI-H69, 1.7 nM; with H69AR it was 2.5 nM; in the test on NCI-H460, 10 nM; in the test with HT-29 it was > 1000 nM. The IC50 in the test with PC-3 turned out to be 3.2 nM; with HeLa it was 2.7 nM; in test [5], 1.6 nM; in [6], 1.4 nM.

In the test on NCI-H460, `COc1cc(C(=O)c2n[nH]c3c(/C=C\CO)c(OC)ccc23)cc(OC)c1OC` returned an IC50 of 13 nM. In other words, the double-digit nanomolar range.

On to `COc1ccc2c(C(=O)c3cc(OC)c(OC)c(OC)c3)c[nH]c2c1`, for which the IC50 in the test with NCI-H460 came to 16 nM.

As to `COc1cc(C(=O)c2n[nH]c3c(C#CCCCO)c(OC)ccc23)cc(OC)c1OC`, the IC50 in the test with NCI-H460 stood at 8 nM. Against the preceding compound, the IC50 is about 2-fold lower.

On to `COc1cc(C(=O)c2n[nH]c3c(C#C[C@@H](C)O)c(OC)ccc23)cc(OC)c1OC`, for which, in the test on NCI-H460, the IC50 was determined as 29 nM.

Turning to `COc1cc2c(c(OC)c1OC)-c1ccc(OC)c(=O)cc1[C@@H](NC(C)=O)CC2` [COLCHICINE], the IC50 in the test with HCT-15 stood at 100 nM; with ACHN it was 39.8 nM; in test [5], 6.3 nM; in test [6], 63 nM.

In the test with NCI-H460, `COc1cc(C(=O)c2n[nH]c3c(C#C[C@H](C)O)c(OC)ccc23)cc(OC)c1OC` returned an IC50 of 14 nM.

As for `COc1cccc2c1C(=O)c1c(O)c3c(c(O)c1C2=O)C[C@@](O)(C(C)=O)C[C@@H]3O[C@H]1C[C@H](N)[C@H](O)[C@H](C)O1` [DAUNORUBICIN], the IC50 is > 400 nM in the test with HCT-15; 63 nM in the test on ACHN; 100 nM in the test with NCI-H69; > 1000 nM in the test with H69AR; 20 nM in [5]; > 400 nM in [6].

In the test with NCI-H460, `COc1cc(C(=O)c2n[nH]c3c(C#CCCO)c(OC)ccc23)cc(OC)c1OC` displayed a concentration for half-maximal inhibition (IC50) of 14 nM.

Take `CC#Cc1c(OC)ccc2c(C(=O)c3cc(OC)c(OC)c(OC)c3)c[nH]c12`: in the test on NCI-H460, the IC50 was > 1000 nM.

Turning to `COc1cc(C(=O)c2n[nH]c3c(C#CCN)c(OC)ccc23)cc(OC)c1OC`, inhibition in the test with NCI-H460 was half-maximal at 247 nM (IC50).

For `COc1cc(C(=O)c2n[nH]c3c(CCCO)c(OC)ccc23)cc(OC)c1OC`, in the test on NCI-H460, the IC50 turned out to be 283 nM.

Turning to `CC#Cc1c(OC)ccc2c(C(=O)c3cc(OC)c(OC)c(OC)c3)n[nH]c12`, the IC50 came out at 1.9 nM in the test on HCT-15; 1.6 nM with ACHN; 1.6 nM with NCI-H69; 2.5 nM in the test with H69AR; 1 nM with NCI-H460; 3 nM in the test with HT-29. For the same compound, the IC50 with PC-3 stood at 1.1 nM; in the test on HeLa, 0.9 nM; in test [5], 1.6 nM; in test [6], 1.9 nM.

Consider `CC[C@]1(O)C[C@@H]2CN(CCc3c([nH]c4ccccc34)[C@@](C(=O)OC)(c3cc4c(cc3OC)N(C)[C@H]3[C@@](O)(C(=O)OC)[C@H](OC(C)=O)[C@]5(CC)C=CCN6CC[C@]43[C@@H]65)C2)C1` [VINBLASTINE], for which the half-maximal inhibitory concentration (IC50) in the test on HCT-15 was 79.4 nM; with ACHN, 25 nM; in the test with NCI-H69, 1.6 nM; in the test on H69AR, 1.6 nM; in [5] it was 1.6 nM; in test [6], 8.9 nM.

With `CC(=O)O[C@H]1C(=O)[C@@]2(C)[C@H]([C@H](OC(=O)c3ccccc3)[C@]3(O)C[C@H](OC(=O)[C@H](O)[C@@H](NC(=O)c4ccccc4)c4ccccc4)C(C)=C1C3(C)C)[C@]1(OC(C)=O)CO[C@@H]1C[C@@H]2O` [PACLITAXEL], the IC50 is 79.4 nM with HCT-15; 25 nM in the test on ACHN; 1.9 nM with NCI-H69; 2.5 nM in the test with H69AR; 1.6 nM in [5]; > 1000 nM in [6].
